Results: ChEMBL document CHEMBL4190388, “Discovery and Optimization of Indolyl-Containing 4-Hydroxy-2-Pyridone Type II DNA Topoisomerase Inhibitors Active against Multidrug Resistant Gram-negative Bacteria” (J Med Chem, 2018)
pIC50: −log10 of the molar value. In brackets after ≈: the same amount, converted by molar mass.

Legend:
Mus musculus [1] = experiment: AUC (0 to 24 hrs) in CD1 mouse plasma at 10 mg/kg, iv by LC-MS/MS analysis; assay type: ADME, organism-based; parameters: time < 24 hr, dose 10 mg/kg, route intravenous; conditions: in vivo
How it was run: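 CD-1 mice given a single 10 mg/kg iv dose (n = 3), in either 10% DMSO plus 1% Tween 80 in pH 8.0 phosphate buffer or 20% (2-hydroxypropyl)-β-cyclodextrin in pH 4.0 citrate buffer; plasma exposure measured.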

Escherichia coli [2] = experiment: Antibacterial activity against Escherichia coli infected in cyclophosphamide treated neutropenic CD1 mouse septicemia model assessed as mouse survival at 20 mg/kg, iv dosed at 1 hr post infection followed by redosing at 5 hrs post infection measured at 96 hrs post infection relative to control; assay type: functional
How it was run: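 Female CD-1 mice were made neutropenic with cyclophosphamide ip, 150 mg/kg on day −4 and 100 mg/kg on day −1. […] Compound was given iv in 3% DMSO/saline at 1 and 5 h postinfection, n = 6 per group. Percent survival was scored at 96 h postinfection.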

Escherichia coli [3] = experiment: Antibacterial activity against wild type Escherichia coli by broth microdilution method; assay type: functional
How it was run: (§1)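 MICs were determined by CLSI broth methods, except that organisms were grown in brain–heart–infusion medium. The panel comprised wild-type and resistant E. coli and A. baumannii strains, including 12 strains whose details are given by reference.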

Acinetobacter baumannii [4] = experiment: Antibacterial activity against beta-lactam resistant Acinetobacter baumannii by broth microdilution method; assay type: functional; conditions: Acinetobacter baumannii; how it was run: as §1
Acinetobacter baumannii [5] = experiment: Antibacterial activity against carbapenem resistant Acinetobacter baumannii by broth microdilution method; assay type: functional; conditions: Acinetobacter baumannii; how it was run: as §1
Acinetobacter baumannii [6] = experiment: Antibacterial activity against quinolone resistant Acinetobacter baumannii by broth microdilution method; assay type: functional; conditions: Acinetobacter baumannii; how it was run: as §1
Escherichia coli [7] = experiment: Antibacterial activity against wild type Escherichia coli ATCC 25922 by CLSI M100-S17 protocol based method; assay type: functional
[8] = Oral bioavailability in CD1 mouse plasma by LC-MS/MS analysis; assay type: ADME, organism-based
Escherichia coli [9] = experiment: Antibacterial activity against quinolone resistant Escherichia coli by broth microdilution method; assay type: functional; conditions: Escherichia coli; for MIC: read-out: MIC; how it was run: as §1
Acinetobacter baumannii [10] = experiment: Antibacterial activity against wild type Acinetobacter baumannii by broth microdilution method; assay type: functional; how it was run: as §1
Escherichia coli [11] = experiment: Antibacterial activity against beta-lactam resistant Escherichia coli by broth microdilution method; assay type: functional; conditions: Escherichia coli; for MIC: read-out: MIC; how it was run: as §1
[12] = Fraction unbound in mouse plasma at 1 uM by equilibrium dialysis method; assay type: ADME, cell-free
Escherichia coli [13] = experiment: Antibacterial activity against wild type Escherichia coli ATCC 25922 in presence of HSA by CLSI M100-S17 protocol based method; assay type: functional
Escherichia coli [14] = experiment: Antibacterial activity against fluoroquinolone resistant Escherichia coli SKM18 by CLSI M100-S17 protocol based method; assay type: functional
Klebsiella pneumoniae = experiment: Antibacterial activity against wild type Klebsiella pneumoniae ATCC 35657 by CLSI M100-S17 protocol based method; assay type: functional
Escherichia coli [15] = experiment: Antibacterial activity against aminoglycoside resistant Escherichia coli by broth microdilution method; assay type: functional; conditions: Escherichia coli; for MIC: read-out: MIC; how it was run: as §1
Escherichia coli [16] = experiment: Antibacterial activity against quinolone resistance Escherichia coli isolate ELZ4251 harboring gyrA/parC mutant by CLSI M100-S17 protocol based method; assay type: functional
Acinetobacter baumannii [17] = experiment: Antibacterial activity against fluoroquinolone resistant Acinetobacter baumannii isolate MMX2240 by CLSI M100-S17 protocol based method; assay type: functional
Mus musculus [18] = experiment: Volume of distribution at steady state in CD1 mouse plasma at 10 mg/kg, iv by LC-MS/MS analysis; assay type: ADME, organism-based; conditions: in vivo
Acinetobacter baumannii [19] = experiment: Antibacterial activity against multidrug resistant Acinetobacter baumannii by broth microdilution method; assay type: functional; conditions: Acinetobacter baumannii; how it was run: as §1
Acinetobacter baumannii [20] = experiment: Antibacterial activity against wild type Acinetobacter baumannii ATCC BAA-747 by CLSI M100-S17 protocol based method; assay type: functional
Acinetobacter baumannii [21] = experiment: Antibacterial activity against aminoglycoside resistant Acinetobacter baumannii by broth microdilution method; assay type: functional; conditions: Acinetobacter baumannii; how it was run: as §1
Escherichia coli [22] = experiment: Antibacterial activity against multidrug resistant Escherichia coli by broth microdilution method; assay type: functional; conditions: Escherichia coli; for MIC: read-out: MIC; how it was run: as §1
Escherichia coli [23] = experiment: Selectivity ratio of MIC for wild type Escherichia coli ATCC 25922 in presence of HSA to MIC for wild type Escherichia coli ATCC 25922; assay type: functional
Mus musculus [24] = experiment: Terminal half life in CD1 mouse plasma at 10 mg/kg, iv by LC-MS/MS analysis; assay type: ADME, organism-based; conditions: in vivo
[25] = Inhibition of Escherichia coli DNA topoisomerase 4 assessed as reduction in decatenation activity using kinetoplast concatenated DNA as substrate after 30 mins by picogreen dye based fluorescence assay
Escherichia coli [26] = experiment: Antibacterial activity against Escherichia coli SKM11 by CLSI M100-S17 protocol based method; assay type: functional
Escherichia coli [27] = experiment: Antibacterial activity against wild type Escherichia coli 1609 by CLSI M100-S17 protocol based method; assay type: functional
DNA gyrase subunit A = DNA gyrase subunit A (Escherichia coli K-12, UniProt P0AES4); experiment: Inhibition of His tagged Escherichia coli ATCC 25922 DNA gyrase A SD-LY mutant expressed in Escherichia coli BL21 (DE3) pLysS cells assessed as reduction in enzyme-mediated supercoiling of relaxed plasmid DNA pNO1 after 30 mins in presence of biotinylated TFO1 by fluorescence assay
Sequence of DNA gyrase subunit A (P0AES4 2-875 limits assumed): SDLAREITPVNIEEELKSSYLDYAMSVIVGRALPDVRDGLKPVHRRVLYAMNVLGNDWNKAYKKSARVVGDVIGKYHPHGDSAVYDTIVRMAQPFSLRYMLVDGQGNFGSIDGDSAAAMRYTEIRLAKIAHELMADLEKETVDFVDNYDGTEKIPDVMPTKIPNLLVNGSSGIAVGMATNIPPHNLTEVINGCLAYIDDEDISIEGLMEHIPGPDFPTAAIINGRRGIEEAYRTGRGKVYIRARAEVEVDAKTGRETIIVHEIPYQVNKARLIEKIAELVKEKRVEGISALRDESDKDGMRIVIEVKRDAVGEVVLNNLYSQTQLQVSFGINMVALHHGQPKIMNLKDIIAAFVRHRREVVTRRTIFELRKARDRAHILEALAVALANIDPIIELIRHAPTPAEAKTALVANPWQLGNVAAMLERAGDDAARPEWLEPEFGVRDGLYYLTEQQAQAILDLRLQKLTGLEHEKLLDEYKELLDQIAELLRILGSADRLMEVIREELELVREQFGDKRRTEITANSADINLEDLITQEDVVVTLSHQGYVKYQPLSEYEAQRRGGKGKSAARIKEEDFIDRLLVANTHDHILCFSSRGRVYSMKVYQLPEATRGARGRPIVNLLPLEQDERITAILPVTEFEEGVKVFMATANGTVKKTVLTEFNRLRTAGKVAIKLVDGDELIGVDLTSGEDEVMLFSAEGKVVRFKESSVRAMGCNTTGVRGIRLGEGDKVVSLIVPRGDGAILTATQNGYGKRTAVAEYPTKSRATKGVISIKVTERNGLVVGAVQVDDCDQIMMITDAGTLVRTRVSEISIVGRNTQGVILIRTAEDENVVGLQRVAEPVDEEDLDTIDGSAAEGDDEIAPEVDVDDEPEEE

[28] = Inhibition of His tagged Escherichia coli ATCC 25922 DNA gyrase A expressed in Escherichia coli BL21 (DE3) pLysS cells assessed as reduction in enzyme-mediated supercoiling of relaxed plasmid DNA pNO1 after 30 mins in presence of biotinylated TFO1 by fluorescence assay

## Cn1c(CNC2(C)CCC2)cc2cc3c(cc21)OCCc1c-3[nH]c(=O)c(C(=O)O)c1O
Mus musculus [1]
  AUC: 4420 ng·h/mL
Escherichia coli [2]
  survival at 20 mg/kg: 67%
Escherichia coli [3]
  MIC50: 0.5 µg/mL (≈ 1.18 µM)
  MIC90: 1 µg/mL (≈ 2.36 µM)
Acinetobacter baumannii [4]
  MIC50: 1 µg/mL (≈ 2.36 µM)
  MIC90: 8 µg/mL (≈ 18.9 µM)
Acinetobacter baumannii [5]
  MIC50: 1 µg/mL (≈ 2.36 µM)
  MIC90: 8 µg/mL (≈ 18.9 µM)
Acinetobacter baumannii [6]
  MIC50: 1 µg/mL (≈ 2.36 µM)
  MIC90: 8 µg/mL (≈ 18.9 µM)
Escherichia coli [7]
  MIC: 1 µg/mL (≈ 2.36 µM)
[8]
  bioavailability: 50%
Escherichia coli [9]
  MIC50: 0.5 µg/mL (≈ 1.18 µM)
  MIC90: 1 µg/mL (≈ 2.36 µM)
  MIC: 0.12 to 1 µg/mL (≈ 0.283 to 2.36 µM)
Acinetobacter baumannii [10]
  MIC50: 1 µg/mL (≈ 2.36 µM)
  MIC90: 8 µg/mL (≈ 18.9 µM)
Escherichia coli [11]
  MIC50: 0.5 µg/mL (≈ 1.18 µM)
  MIC90: 1 µg/mL (≈ 2.36 µM)
  MIC: 0.12 to 1 µg/mL (≈ 0.283 to 2.36 µM)
[12]
  Fu: 0.15
Escherichia coli [13]
  MIC: 3.9 µg/mL
Escherichia coli [14]
  MIC: 0.5 µg/mL (≈ 1.18 µM)
Klebsiella pneumoniae
  MIC: 1 µg/mL (≈ 2.36 µM)
Escherichia coli [15]
  MIC50: 0.5 µg/mL (≈ 1.18 µM)
  MIC90: 1 µg/mL (≈ 2.36 µM)
  MIC: 0.12 to 1 µg/mL (≈ 0.283 to 2.36 µM)
Escherichia coli [16]
  MIC: 0.78 µg/mL (≈ 1.84 µM)
Acinetobacter baumannii [17]
  MIC: 0.5 µg/mL (≈ 1.18 µM)
Mus musculus [18]
  Vdss: 13 L/kg
Acinetobacter baumannii [19]
  MIC50: 1 µg/mL (≈ 2.36 µM)
  MIC90: 8 µg/mL (≈ 18.9 µM)
Acinetobacter baumannii [20]
  MIC: 0.5 µg/mL (≈ 1.18 µM)
Acinetobacter baumannii [21]
  MIC50: 1 µg/mL (≈ 2.36 µM)
  MIC90: 8 µg/mL (≈ 18.9 µM)
Escherichia coli [22]
  MIC50: 0.5 µg/mL (≈ 1.18 µM)
  MIC90: 1 µg/mL (≈ 2.36 µM)
  MIC: 0.12 to 1 µg/mL (≈ 0.283 to 2.36 µM)
Escherichia coli [23]
  Ratio: 2 - 4
Mus musculus [24]
  beta t1/2: 3.3 h

## CCNCc1cc2cc3c(cc2n1C)CCCc1c-3[nH]c(=O)c(C(=O)O)c1O
[25]
  pIC50: 5.54
Escherichia coli [2]
  survival at 20 mg/kg: 83%
Escherichia coli [3]
  MIC50: 1 µg/mL (≈ 2.62 µM)
  MIC90: 1 µg/mL (≈ 2.62 µM)
Acinetobacter baumannii [4]
  MIC50: 2 µg/mL (≈ 5.24 µM)
  MIC90: 16 µg/mL (≈ 41.9 µM)
Acinetobacter baumannii [4]; read-out: MIC
  MIC: 0.25 to 32 µg/mL (≈ 0.655 to 83.9 µM)
Acinetobacter baumannii [5]
  MIC50: 2 µg/mL (≈ 5.24 µM)
  MIC90: 16 µg/mL (≈ 41.9 µM)
Acinetobacter baumannii [5]; read-out: MIC
  MIC: 0.25 to 32 µg/mL (≈ 0.655 to 83.9 µM)
Escherichia coli [26]
  MIC: 1.6 µg/mL (≈ 4.19 µM)
Acinetobacter baumannii [6]
  MIC50: 2 µg/mL (≈ 5.24 µM)
  MIC90: 16 µg/mL (≈ 41.9 µM)
Acinetobacter baumannii [6]; read-out: MIC
  MIC: 0.25 to 32 µg/mL (≈ 0.655 to 83.9 µM)
Escherichia coli [27]
  MIC: 1.6 µg/mL (≈ 4.19 µM)
DNA gyrase subunit A
  pIC50: 6.12
Escherichia coli [7]
  MIC: 0.39 µg/mL (≈ 1.02 µM)
Escherichia coli [9]
  MIC50: 1 µg/mL (≈ 2.62 µM)
  MIC90: 1 µg/mL (≈ 2.62 µM)
  MIC: 0.25 to 1 µg/mL (≈ 0.655 to 2.62 µM)
Acinetobacter baumannii [10]
  MIC50: 2 µg/mL (≈ 5.24 µM)
  MIC90: 16 µg/mL (≈ 41.9 µM)
Escherichia coli [11]
  MIC50: 1 µg/mL (≈ 2.62 µM)
  MIC90: 1 µg/mL (≈ 2.62 µM)
  MIC: 0.25 to 1 µg/mL (≈ 0.655 to 2.62 µM)
[12]
  Fu: 0.17
Escherichia coli [13]
  MIC: 6.3 µg/mL
Escherichia coli [14]
  MIC: 0.39 µg/mL (≈ 1.02 µM)
Klebsiella pneumoniae
  MIC: 0.78 µg/mL (≈ 2.04 µM)
Escherichia coli [15]
  MIC50: 1 µg/mL (≈ 2.62 µM)
  MIC90: 1 µg/mL (≈ 2.62 µM)
  MIC: 0.25 to 1 µg/mL (≈ 0.655 to 2.62 µM)
[28]
  pIC50: 7.00 to 7.25
Escherichia coli [16]
  MIC: 1.6 µg/mL (≈ 4.19 µM)
Acinetobacter baumannii [17]
  MIC: 1.6 µg/mL (≈ 4.19 µM)
Acinetobacter baumannii [19]
  MIC50: 2 µg/mL (≈ 5.24 µM)
  MIC90: 16 µg/mL (≈ 41.9 µM)
Acinetobacter baumannii [19]; read-out: MIC
  MIC: 0.25 to 32 µg/mL (≈ 0.655 to 83.9 µM)
Acinetobacter baumannii [20]
  MIC: 0.78 µg/mL (≈ 2.04 µM)
Acinetobacter baumannii [21]
  MIC50: 2 µg/mL (≈ 5.24 µM)
  MIC90: 16 µg/mL (≈ 41.9 µM)
Acinetobacter baumannii [21]; read-out: MIC
  MIC: 0.25 to 32 µg/mL (≈ 0.655 to 83.9 µM)
Escherichia coli [22]
  MIC50: 1 µg/mL (≈ 2.62 µM)
  MIC90: 1 µg/mL (≈ 2.62 µM)
  MIC: 0.25 to 1 µg/mL (≈ 0.655 to 2.62 µM)
